FN deposition inh: fibronectin deposition inhibition | inhibition, % at 12.6 µM | 350,000 tested, 0.086% active | AH1F fibroblasts, Alexa488-fibronectin deposition fluorescence, overnight;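 active = mean inhibition across replicates of 30% or more, regardless of how many single replicates reach that level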;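 also: positive control wells lacked labelled fibronectin entirely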
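Measured by – fluorescence 485/525 nm · System – AH1F fibroblast monolayer, labelled fibronectin deposition · Amount – 10000 cells per well · Buffer or medium – serum-reduced DMEM (2% serum) · Doses – single dose, pinned · Also added – fluorescent fibronectin at 24 nM final · Schedule – 1 h cell attachment, overnight exposure to compound and label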
SR-BI DiI-HDL act: activators of SR-BI mediated HDL lipid uptake; CHO ldlA[mSR-BI] cells, DiI-HDL uptake fluorescence, 3 h; 100 = double the neutral-control signal; activation, % at 12.5 µM; 320,000 tested, 0.096% active;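 active = mean replicate activation of at least 60% and every replicate at or above 60%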;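 also: 0% = median plate neutral-control signal and 100% = twice that signal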
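Assay system: CHO ldlA[mSR-BI] cells, LDL receptor-null, SR-BI overexpressing; medium: Ham's F12 with 0.5% BSA, HEPES 25 mM, pH 7.4; also added: DiI-HDL 10 µg/mL; timing: 3 h uptake period with compound, 37 °C; signal: DiI fluorescence, bottom read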
Efflux pump inh: inhibitors of Candida antifungal efflux pumps expressed in yeast. S. cerevisiae Candida pump triplex, Nile Red efflux. inhibition, % at 10 µM. 330,000 tested, 0.44% active;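 active = plate passing quality check with inhibition over a set limit, or well fluorescence over plate mean plus 4 SD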;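 also: Nile Red retained in pooled yeast measured as flow cytometry median fluorescence; 0% = buffer negative control and 100% = Enniatin B positive control; higher means more Nile Red kept so more efflux inhibition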
CaV13 ICDI inh: Disruptors of the CACNA1D IQ motif to Ca2+-dependent inactivation inhibitor domain association, primary screening, Förster resonance energy transfer in intact living …; HEK cells, CFP/YFP FRET ICDI-IQ, plate reader, 10 min; percent FRET-ratio fall versus neutral wells; inhibition, % at 12.3 µM; 340,000 tested, 0.098% active; AID 743397;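 active = mean replicate inhibition of at least 30% and at least 1% of replicates passing that level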;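 also: 0% = median of the neutral control wells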
SR-BI DiI inh: inhibitors of mouse SR-BI mediated HDL lipid uptake; Q61009; ldlA[mSR-BI] CHO cells, DiI-HDL uptake fluorescence, 3 h; inhibition, % at 12.5 µM; 320,000 tested, 0.96% active; AID 488896;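 active = mean replicate inhibition of at least 70% and a set share of replicates each scoring 70 or more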;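 also: 0% = median of neutral control wells and 100% = median of positive control wells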
Target sequence (Q61009 whole entry, looked up): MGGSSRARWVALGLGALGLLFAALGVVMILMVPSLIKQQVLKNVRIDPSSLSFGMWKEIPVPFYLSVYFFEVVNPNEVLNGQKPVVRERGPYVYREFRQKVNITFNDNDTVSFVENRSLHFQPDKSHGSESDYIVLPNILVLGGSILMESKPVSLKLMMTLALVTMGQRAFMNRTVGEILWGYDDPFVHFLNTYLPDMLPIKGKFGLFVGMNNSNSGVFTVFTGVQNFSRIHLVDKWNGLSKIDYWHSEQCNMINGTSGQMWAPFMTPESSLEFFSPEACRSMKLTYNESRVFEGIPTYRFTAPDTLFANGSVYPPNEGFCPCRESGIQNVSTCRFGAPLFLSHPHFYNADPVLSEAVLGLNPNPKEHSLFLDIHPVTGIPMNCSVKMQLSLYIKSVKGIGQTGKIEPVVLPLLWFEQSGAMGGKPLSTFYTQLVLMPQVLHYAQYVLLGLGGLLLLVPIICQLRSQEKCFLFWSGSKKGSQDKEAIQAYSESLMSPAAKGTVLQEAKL
Yeast cmpd fluor: counter-screen for efflux pump inhibitors: compound fluorescence. shares compounds with Efflux pump inh. S. cerevisiae AD/pABC3, flow cytometry. fluorescence ratio to DMSO, % at 10 µM. 1,700 tested, 4% active. AID 588517;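 active = fluorescence ratio to DMSO above its plate's cutoff, the plate mean ratio plus 5 SD, cut at about 210% in these data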;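 also: unstained yeast with no Nile Red so the signal is compound autofluorescence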
CaMdr1 efflux inh: inhibitors of Candida albicans Mdr1 efflux pump; S. cerevisiae AD/CaMDR1, Nile Red efflux, flow cytometry; inhibition, % at 10 µM; 1,700 tested, 1% active; shares compounds with Efflux pump inh; in the data active = inhibition above about 26%;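 also: 0% = DMSO vehicle and 100% = reference inhibitor; higher means more Nile Red retained so more efflux inhibition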
Cdr2 pump inh: Candida Cdr2 efflux pump inhibition; shares compounds with Efflux pump inh; S. cerevisiae AD/CaCDR2, Nile Red retention, flow cytometry; Nile Red retention ratio vs DMSO, % at 10 µM; 1,700 tested, 4% active; AID 588520; in the data active = Nile Red retention ratio vs DMSO above about 190%;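 also: higher ratio means more blocking of Cdr2 efflux of the dye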
Cdr1 pump inh: blocks the Candida albicans Cdr1 efflux pump in yeast; shares compounds with Efflux pump inh; AID 588522; 1,700 tested, 1% active; S. cerevisiae AD/CaCDR1, Nile Red efflux, flow cytometry; inhibition, % at 10 µM;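 active = inhibition above the screen-wide mean plus twice its standard deviation, cut at about 32% in these data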
* marks the source's active call; other numbers are inactive results; ! = a repeat was not active. Most compounds without a hit are left out; they make up all but 1.2% or so of the library.

Results for CC(=O)NCCOc1nc(N(C)C)nc(N2CCOCC2)n1 ?
FN deposition inh: -5.7; SR-BI DiI-HDL act: 9.9; Efflux pump inh: 0.5*; CaV13 ICDI inh: -4.5; SR-BI DiI inh: -9.9; Yeast cmpd fluor: 95.0; CaMdr1 efflux inh: 0.1; Cdr2 pump inh: 112.2; Cdr1 pump inh: 0.0

How did O=C(O)C(c1ccccc1)N1C(=O)/C(=C\c2ccc(O)c(O)c2)SC1=S (configuration not stated) do in these assays?
FN deposition inh: 6.9; SR-BI DiI-HDL act: -28.7; Efflux pump inh: 2.0*; CaV13 ICDI inh: -4.0; SR-BI DiI inh: 28.7; Yeast cmpd fluor: 115.9; CaMdr1 efflux inh: 0.1; Cdr2 pump inh: 124.7; Cdr1 pump inh: 0.5

How did CC(/C=C1\SC(=S)N(NS(=O)(=O)c2ccc(C)cc2)C1=O)=C\c1ccccc1 do in these assays?
FN deposition inh: 1.9; SR-BI DiI-HDL act: 26.7; Efflux pump inh: 0.1; CaV13 ICDI inh: -4.2; SR-BI DiI inh: -26.7; Yeast cmpd fluor: 109.5; CaMdr1 efflux inh: -0.1; Cdr2 pump inh: 103.9; Cdr1 pump inh: -0.1

How did CCCCNC(=O)C(Cc1ccccc1)NS(=O)(=O)c1ccc2c(c1)c(=O)n(C)c(=O)n2C (configuration not stated) do in these assays?
FN deposition inh: -7.3; SR-BI DiI-HDL act: -4.6; Efflux pump inh: 1.8*; CaV13 ICDI inh: -6.1; SR-BI DiI inh: 4.6; Yeast cmpd fluor: 100.2; CaMdr1 efflux inh: -0.1; Cdr2 pump inh: 86.7; Cdr1 pump inh: 0.0

How did CC1(C)CC(NCCN2CCN(C3=CC(=C(C#N)C#N)CC(C)(C)C3)CC2)=CC(=C(C#N)C#N)C1 do in these assays?
FN deposition inh: 4.6; SR-BI DiI-HDL act: -59.9; Efflux pump inh: -0.2; CaV13 ICDI inh: -5.6; SR-BI DiI inh: 59.9

How did CCOC(=O)C1CCCCN1S(=O)(=O)c1ccc2c(c1)CC(C)N2C(=O)C1CCC1 (configuration not stated) do in these assays?
FN deposition inh: -14.8; SR-BI DiI-HDL act: 3.4; Efflux pump inh: -0.1; CaV13 ICDI inh: -13.4; SR-BI DiI inh: -3.4; Yeast cmpd fluor: 103.1; CaMdr1 efflux inh: -0.1; Cdr2 pump inh: 96.3; Cdr1 pump inh: 0.1

Results for C=C(C)CSc1nnc(CCCCCNC(=O)OC(C)(C)C)o1 ?
FN deposition inh: -2.6; SR-BI DiI-HDL act: 1.6; Efflux pump inh: 1.0*; CaV13 ICDI inh: -11.2; SR-BI DiI inh: -1.6; Yeast cmpd fluor: 106.2; CaMdr1 efflux inh: -0.2; Cdr2 pump inh: 97.7; Cdr1 pump inh: -0.1

What do the screens show for `O=C1OCC/C1=C\c1ccccc1`?
FN deposition inh: -6.5; SR-BI DiI-HDL act: 6.2; Efflux pump inh: 6.8*; CaV13 ICDI inh: -2.1; SR-BI DiI inh: -6.2; Yeast cmpd fluor: 101.4; CaMdr1 efflux inh: -0.2; Cdr2 pump inh: 85.2; Cdr1 pump inh: -0.1

Results for Cc1noc(C)c1NC(=O)N[C@@H]1C=C[C@@H](CC(=O)N2CCCCC2)O[C@@H]1CO ?
FN deposition inh: 10.5

Results for Cn1c(N)c(C(=O)COC(=O)c2ccccn2)c(=O)n(C)c1=O ?
FN deposition inh: -0.4; SR-BI DiI-HDL act: 2.4; Efflux pump inh: 1.7*; CaV13 ICDI inh: -2.0; SR-BI DiI inh: -2.4; Yeast cmpd fluor: 99.0; CaMdr1 efflux inh: -0.3; Cdr2 pump inh: 96.3; Cdr1 pump inh: -0.1

Results for O=C(c1cc(-c2cccnc2)nc2ccc(Br)cc12)N1CCN(c2ncccn2)CC1 ?
SR-BI DiI-HDL act: -8.9; Efflux pump inh: 0.2; CaV13 ICDI inh: -5.0; SR-BI DiI inh: 8.9

How did COc1cccc(/C=N/NC(=O)c2c(-c3ccccc3)noc2C)c1O do in these assays?
SR-BI DiI-HDL act: -56.3; Efflux pump inh: 0.2; CaV13 ICDI inh: -5.0; SR-BI DiI inh: 56.3

Results for CC1CC(C)CN(CCCNC(=O)CN2C(=O)CSc3ccc(S(=O)(=O)N4CCCCC4)cc32)C1 (configuration not stated) ?
FN deposition inh: -7.9; SR-BI DiI-HDL act: 14.6; Efflux pump inh: 0.6*; CaV13 ICDI inh: -2.4; SR-BI DiI inh: -14.6; Yeast cmpd fluor: 99.0; CaMdr1 efflux inh: -0.3; Cdr2 pump inh: 109.4; Cdr1 pump inh: 0.0

How did O=C(Nc1ccccc1)N1CCCC(c2nc(-c3ccc(F)cc3)no2)C1 (configuration not stated) do in these assays?
SR-BI DiI-HDL act: 22.8; Efflux pump inh: 0.1; SR-BI DiI inh: -22.8

Compound activity (PubChem)
